Here are results for two compounds from ChEMBL document CHEMBL1139360, “Mechanism of p300 specific histone acetyltransferase inhibition by small molecules” (J Med Chem, 2009).

The target of test [1] is T1, Histone acetyltransferase p300 (Homo sapiens, UniProt Q09472). The experiment in a line: Inhibition of HAT p300 catalytic domain.
The target of test [2] is T1, Histone acetyltransferase p300. The experiment in a line: Binding affinity to HAT p300 catalytic domain by isothermal titration calorimetry. Summed up: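 ITC at 20 °C. Ligand at 30–35 μM injected into 3 μM p300 HAT domain in 20 mM Tris-HCl pH 7.5, 0.2 mM EDTA, 100 mM KCl. 35 injections, 2 min apart; the first 1 μL injection was discarded. Ligand-into-buffer and buffer-into-buffer blanks were subtracted, and data fitted to a one-set-of-sites model.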
Background: ITC needs no label: the signal is the heat of the interaction.

For test [3], the target named is Histone acetyltransferase KAT2B (Homo sapiens) (UniProt Q92831). The experiment in a line: Inhibition of HAT PCAF relative to control. Also on record: scale not given: the % may be the effect or the level left. The procedure, abridged:
(§1)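 Filter-binding HAT assay with PCAF, purified HeLa core histones and ³H-acetyl-CoA, run at increasing inhibitor concentrations. Activity compared with a DMSO solvent control.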

In test [4] the target is T1, Histone acetyltransferase p300. The experiment in a line: Inhibition of HAT p300 catalytic domain activity expressed in Escherichia coli BL21 (DE3) co-transformed with human SirT2 by fluorography/autoradiography assay.
Test [5] shares this target. The experiment in a line: Inhibition of HAT p300 catalytic domain assessed as drug-induced alteration of protein tertiary structure at 2.5 uM by Stern-Volmer plot. Also on record: scale not given: the % may be the effect or the level left. The procedure, abridged: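 p300 HAT domain (1.2 μM) preincubated 2 min at room temperature with 2.5 μM inhibitor in 20 mM Tris-HCl pH 7.5, 0.2 mM EDTA, 100 mM KCl. Acrylamide added stepwise; fluorescence read at 340 nm (excitation 295 nm) at 20 °C. Ksv taken from a Stern–Volmer plot and tryptophan accessibility from a modified Stern–Volmer plot.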

The target is the same in test [6]. The experiment in a line: Binding affinity to HAT p300 catalytic domain by fluorometric titration. The procedure, abridged: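 p300 HAT domain (aa 1284–1673, 6His, from E. coli BL21(DE3) co-expressing SirT2), 1.2 μM, titrated with ligand in 20 mM Tris-HCl pH 7.5, 0.2 mM EDTA, 100 mM KCl. Tryptophan emission read at 340 nm (excitation 295 nm). Kd obtained by nonlinear least-squares fit; ΔFmax taken from a double-reciprocal plot.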

The target in test [7] is Histone acetyltransferase KAT2B (Homo sapiens) (UniProt Q92831). The experiment in a line: Inhibition of HAT PCAF up to 40 uM relative to control. On the set-up: scale not given: the % may be the effect or the level left. The procedure, abridged:
as §1

For test [8] the target is unchanged. The experiment in a line: Inhibition of HAT PCAF up to 10 uM after 2 mins in absence of acetyl-CoA. On the set-up: scale not given: the % may be the effect or the level left. The procedure, abridged: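 PCAF preincubated with inhibitor at 10 μM without acetyl-CoA over a time course, then assayed for HAT activity on purified HeLa core histones in triplicate. Activity compared with a DMSO control.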

As a reminder, the Ki is a measure of affinity in units of concentration, obtained from inhibition or displacement. Usually Kd stands for the equilibrium constant for the complex coming apart.

T1 sequence (Q09472 whole entry, the tested form may be a part): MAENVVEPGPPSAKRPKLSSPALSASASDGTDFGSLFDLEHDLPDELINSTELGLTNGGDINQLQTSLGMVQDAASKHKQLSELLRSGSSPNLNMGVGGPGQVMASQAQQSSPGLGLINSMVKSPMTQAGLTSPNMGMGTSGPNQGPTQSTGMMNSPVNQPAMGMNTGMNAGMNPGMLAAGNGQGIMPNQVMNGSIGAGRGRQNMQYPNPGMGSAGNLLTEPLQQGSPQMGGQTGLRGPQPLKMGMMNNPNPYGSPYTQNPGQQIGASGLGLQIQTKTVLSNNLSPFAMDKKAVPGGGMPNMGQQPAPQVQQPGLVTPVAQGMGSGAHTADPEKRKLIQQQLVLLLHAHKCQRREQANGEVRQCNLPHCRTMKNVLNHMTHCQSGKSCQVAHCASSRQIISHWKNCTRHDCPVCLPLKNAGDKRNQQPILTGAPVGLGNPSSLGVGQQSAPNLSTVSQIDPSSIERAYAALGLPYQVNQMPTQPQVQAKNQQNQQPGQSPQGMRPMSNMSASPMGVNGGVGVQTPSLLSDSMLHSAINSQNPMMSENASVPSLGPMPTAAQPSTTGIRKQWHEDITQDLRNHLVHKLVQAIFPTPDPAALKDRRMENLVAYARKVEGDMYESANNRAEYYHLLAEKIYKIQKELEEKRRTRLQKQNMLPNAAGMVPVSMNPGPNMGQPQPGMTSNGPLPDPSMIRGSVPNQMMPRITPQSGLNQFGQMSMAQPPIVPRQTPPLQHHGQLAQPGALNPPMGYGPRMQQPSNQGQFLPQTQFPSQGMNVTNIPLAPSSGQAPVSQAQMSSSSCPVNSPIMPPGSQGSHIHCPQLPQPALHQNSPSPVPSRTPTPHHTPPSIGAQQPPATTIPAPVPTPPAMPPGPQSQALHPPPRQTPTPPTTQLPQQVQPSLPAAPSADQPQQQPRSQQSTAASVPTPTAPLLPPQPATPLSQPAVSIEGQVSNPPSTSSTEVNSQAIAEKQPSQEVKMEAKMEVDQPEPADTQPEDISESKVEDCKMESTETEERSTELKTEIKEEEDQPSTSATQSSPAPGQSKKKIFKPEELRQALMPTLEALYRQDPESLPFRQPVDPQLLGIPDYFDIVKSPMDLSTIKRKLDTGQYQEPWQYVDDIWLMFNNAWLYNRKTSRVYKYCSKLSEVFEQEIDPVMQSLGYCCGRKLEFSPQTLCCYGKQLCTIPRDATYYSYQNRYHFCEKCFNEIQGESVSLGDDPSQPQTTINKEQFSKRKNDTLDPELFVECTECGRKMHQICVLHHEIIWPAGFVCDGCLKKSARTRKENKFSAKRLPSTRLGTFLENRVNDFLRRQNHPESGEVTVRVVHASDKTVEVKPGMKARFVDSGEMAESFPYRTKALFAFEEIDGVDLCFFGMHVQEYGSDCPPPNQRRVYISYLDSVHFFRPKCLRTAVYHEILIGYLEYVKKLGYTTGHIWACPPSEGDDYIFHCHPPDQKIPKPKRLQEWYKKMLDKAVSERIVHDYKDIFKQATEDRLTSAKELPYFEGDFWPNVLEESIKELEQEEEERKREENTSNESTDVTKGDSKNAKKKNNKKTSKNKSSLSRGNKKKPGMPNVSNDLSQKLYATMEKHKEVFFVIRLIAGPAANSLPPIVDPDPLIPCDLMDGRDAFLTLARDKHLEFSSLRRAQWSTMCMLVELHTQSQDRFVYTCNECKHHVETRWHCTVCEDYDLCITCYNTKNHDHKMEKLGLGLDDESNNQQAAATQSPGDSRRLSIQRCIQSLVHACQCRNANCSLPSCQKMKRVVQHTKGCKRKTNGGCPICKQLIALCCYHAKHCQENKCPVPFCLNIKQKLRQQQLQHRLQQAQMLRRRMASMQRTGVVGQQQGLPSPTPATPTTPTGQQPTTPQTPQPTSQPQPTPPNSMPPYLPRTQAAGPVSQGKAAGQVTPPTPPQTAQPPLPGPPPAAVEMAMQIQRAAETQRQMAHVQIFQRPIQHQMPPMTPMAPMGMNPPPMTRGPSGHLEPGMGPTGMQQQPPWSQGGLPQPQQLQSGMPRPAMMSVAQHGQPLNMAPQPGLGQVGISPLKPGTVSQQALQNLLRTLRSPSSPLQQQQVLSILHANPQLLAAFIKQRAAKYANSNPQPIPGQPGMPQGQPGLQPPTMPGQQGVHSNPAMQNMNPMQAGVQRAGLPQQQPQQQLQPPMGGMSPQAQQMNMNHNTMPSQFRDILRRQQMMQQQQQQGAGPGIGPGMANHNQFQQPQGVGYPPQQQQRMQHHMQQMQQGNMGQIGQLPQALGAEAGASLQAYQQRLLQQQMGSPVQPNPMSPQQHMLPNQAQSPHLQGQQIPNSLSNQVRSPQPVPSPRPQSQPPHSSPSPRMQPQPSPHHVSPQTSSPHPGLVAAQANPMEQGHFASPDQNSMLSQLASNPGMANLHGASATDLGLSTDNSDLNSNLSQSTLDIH
Histone acetyltransferase KAT2B (Homo sapiens), sequence (Q92831 whole entry, looked up): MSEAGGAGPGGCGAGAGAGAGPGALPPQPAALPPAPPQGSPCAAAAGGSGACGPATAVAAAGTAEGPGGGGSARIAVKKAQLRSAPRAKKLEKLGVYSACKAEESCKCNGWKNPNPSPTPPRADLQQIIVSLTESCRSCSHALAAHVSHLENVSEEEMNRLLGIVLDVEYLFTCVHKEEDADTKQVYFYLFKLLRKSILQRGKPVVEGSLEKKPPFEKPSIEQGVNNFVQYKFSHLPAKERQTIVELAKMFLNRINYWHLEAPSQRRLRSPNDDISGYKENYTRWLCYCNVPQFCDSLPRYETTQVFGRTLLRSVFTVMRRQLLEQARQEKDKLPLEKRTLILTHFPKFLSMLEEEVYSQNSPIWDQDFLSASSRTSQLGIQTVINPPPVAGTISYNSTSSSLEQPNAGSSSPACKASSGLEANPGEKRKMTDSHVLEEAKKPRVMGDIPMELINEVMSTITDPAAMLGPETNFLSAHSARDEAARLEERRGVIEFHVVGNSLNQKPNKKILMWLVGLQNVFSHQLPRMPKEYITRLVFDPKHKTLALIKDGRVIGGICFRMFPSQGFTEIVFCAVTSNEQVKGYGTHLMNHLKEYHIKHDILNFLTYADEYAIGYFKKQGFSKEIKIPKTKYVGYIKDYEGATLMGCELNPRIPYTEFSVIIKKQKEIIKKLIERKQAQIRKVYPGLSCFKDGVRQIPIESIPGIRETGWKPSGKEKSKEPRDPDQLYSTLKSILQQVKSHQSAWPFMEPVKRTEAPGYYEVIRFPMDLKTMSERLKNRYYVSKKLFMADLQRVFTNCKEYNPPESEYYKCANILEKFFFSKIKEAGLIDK

In the case of `CC(C)=CC[C@H]1C[C@@]23C[C@@H](CC=C(C)C)C(C)(C)[C@@](CC=C(C)C)(C(=O)C(C(=O)c4ccc(O)c(O)c4)=C2OC1(C)C)C3=O` [CAMBOGIN], the Ki in test [1] stood at 3.9 µM. Moreover, the Kd is 5.9 µM in test [2] and 1.1 µM in test [6]. Also, the Activity in test [3] was 50%; in test [4], “Dose-dependent effect”; in test [5], 75%.

In turn, `C=C(C)[C@@H](CC=C(C)C)C[C@@]12C[C@@H](CC=C(C)C)C(C)(C)[C@@](CC=C(C)C)(C(=O)C(C(=O)c3ccc(O)c(O)c3)=C1O)C2=O` [GARCINOL] returned a Ki in test [1] of 4.9 µM. The figures for the Kd in test [2] and in test [6] were 6.6 µM and 1.8 µM, respectively. In addition, the Activity result in test [4] is “Dose-dependent effect”; in test [5] it was 78%; in test [7], 90%; in test [8] it was 80%.
